Reference: ChEMBL document CHEMBL3525900, “Pharmacokinetics, distribution, and metabolism of [14C]sunitinib in rats, monkeys, and humans” (Drug Metab Dispos, 2012)

How the values were obtained:
Type in all cases: ADME, organism-based
[1] = Drug concentration in female Lister Hooded pigmented rat lymph node assessed as radioactivity per gram of tissue at 20 mg/kg administered as single dose via gastric gavage measured after 24 hrs by autoradiographic analysis; parameters: dose 20 mg/kg, dosed compound name [14C]Sunitinib; details: in vivo, po
Method in brief: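 Sprague Dawley (albino) and Lister Hooded (pigmented) rats, ca 7-8 weeks old, 179-310 g, acclimated 7 days. Single gavage dose of [14C]sunitinib L-malate (15 mg freebase/kg, 100 µCi/kg). One male and one female killed by CO2 per time point: albino at 3, 6, 24, 72, 168 h; pigmented at 24, 72, 168, 336 h. Carcasses frozen in solid CO2/hexane, 30 µm sagittal sections freeze-dried. Tissue radioactivity read by quantitative whole-body autoradiography against regression of standards, mean background subtracted.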

[2] = tested on: Adrenal; test: Drug concentration in female Lister Hooded pigmented rat adrenal assessed as radioactivity per gram of tissue at 20 mg/kg administered as single dose via gastric gavage measured after 336 hrs by autoradiographic analysis; parameters: dose 20 mg/kg, dosed compound name [14C]Sunitinib; details: in vivo, po
Method in brief: (§1)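 Lister Hooded (pigmented) rats, ca 7-8 weeks old, acclimated 7 days, given [14C]sunitinib L-malate by gastric gavage at 20 mg/kg (15 mg freebase/kg, 100 µCi/kg). One male and one female killed by CO2 at 24, 72, 168 and 336 h. Carcasses frozen in solid CO2/hexane and embedded in frozen cellulose. 30 µm sagittal cryosections were freeze-dried. Tissue radioactivity measured by quantitative whole-body autoradiography against calibration standards, with background subtracted.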

[3] = tested on: Stomach; test: Drug concentration in male Lister Hooded pigmented rat stomach assessed as radioactivity per gram of tissue at 20 mg/kg administered as single dose via gastric gavage measured after 168 hrs by autoradiographic analysis; parameters: dose 20 mg/kg, dosed compound name [14C]Sunitinib; details: in vivo, po
[4] = tested on: Zone of skin; test: Drug concentration in female albino rat abdomen skin assessed as radioactivity per gram of tissue at 20 mg/kg administered as single dose via gastric gavage measured after 3 hrs by autoradiographic analysis; parameters: dose 20 mg/kg, dosed compound name [14C]Sunitinib; details: in vivo, po
Method in brief: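 Sprague Dawley (albino) rats, ca 7-8 weeks old, received a single gastric-gavage dose of [14C]sunitinib L-malate at 20 mg/kg (15 mg freebase/kg, 100 µCi/kg). One animal per sex killed by CO2 at 3, 6, 24, 72 and 168 h, then frozen in CO2/hexane. 30 µm sagittal sections were cut and freeze-dried. Radioactivity per gram quantified by whole-body autoradiography using regression against standards. LOQ 0.04–0.06 µg freebase equiv/g.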

[5] = Drug concentration in male albino rat pituitary gland assessed as radioactivity per gram of tissue at 20 mg/kg administered as single dose via gastric gavage measured after 168 hrs by autoradiographic analysis; parameters: dose 20 mg/kg, dosed compound name [14C]Sunitinib; details: in vivo, po
[6] = tested on: Liver; test: Drug concentration in male albino rat liver assessed as radioactivity per gram of tissue at 20 mg/kg administered as single dose via gastric gavage measured after 72 hrs by autoradiographic analysis; parameters: dose 20 mg/kg, dosed compound name [14C]Sunitinib; details: in vivo, po
[7] = Drug concentration in female albino rat salivary gland assessed as radioactivity per gram of tissue at 20 mg/kg administered as single dose via gastric gavage measured after 24 hrs by autoradiographic analysis; parameters: dose 20 mg/kg, dosed compound name [14C]Sunitinib; details: in vivo, po
Method in brief: (§2)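 Sprague Dawley albino rats, ca 7-8 weeks old, dosed once by gastric gavage with [14C]sunitinib L-malate (15 mg freebase/kg, 100 µCi/kg). One male and one female killed by CO2 at 3, 6, 24, 72 and 168 h. Carcasses frozen in solid CO2/hexane, embedded and cut into 30 µm sagittal sections, then freeze-dried. Radioactivity quantified by whole-body autoradiography against standards by regression, background subtracted.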

[8] = Drug concentration in male Lister Hooded pigmented rat preputial gland assessed as radioactivity per gram of tissue at 20 mg/kg administered as single dose via gastric gavage measured after 168 hrs by autoradiographic analysis; parameters: dose 20 mg/kg, dosed compound name [14C]Sunitinib; details: in vivo, po
[9] = tested on: Spleen; test: Drug concentration in male albino rat spleen assessed as radioactivity per gram of tissue at 20 mg/kg administered as single dose via gastric gavage measured after 3 hrs by autoradiographic analysis; parameters: dose 20 mg/kg, dosed compound name [14C]Sunitinib; details: in vivo, po
[10] = Drug concentration in female albino rat thyroid gland assessed as radioactivity per gram of tissue at 20 mg/kg administered as single dose via gastric gavage measured after 72 hrs by autoradiographic analysis; parameters: dose 20 mg/kg, dosed compound name [14C]Sunitinib; details: in vivo, po
[11] = Drug concentration in female albino rat lymph node assessed as radioactivity per gram of tissue at 20 mg/kg administered as single dose via gastric gavage measured after 6 hrs by autoradiographic analysis; parameters: dose 20 mg/kg, dosed compound name [14C]Sunitinib; details: in vivo, po; method in brief: as §2
[12] = Drug concentration in female Lister Hooded pigmented rat eye assessed as radioactivity per gram of tissue at 20 mg/kg administered as single dose via gastric gavage measured after 24 hrs by autoradiographic analysis; parameters: dose 20 mg/kg, dosed compound name [14C]Sunitinib; details: in vivo, po; method in brief: as §1
[13] = Drug concentration in female albino rat salivary gland assessed as radioactivity per gram of tissue at 20 mg/kg administered as single dose via gastric gavage measured after 3 hrs by autoradiographic analysis; parameters: dose 20 mg/kg, dosed compound name [14C]Sunitinib; details: in vivo, po; method in brief: as §2
[14] = tested on: Liver; test: Drug concentration in male Lister Hooded pigmented rat liver assessed as radioactivity per gram of tissue at 20 mg/kg administered as single dose via gastric gavage measured after 72 hrs by autoradiographic analysis; parameters: dose 20 mg/kg, dosed compound name [14C]Sunitinib; details: in vivo, po
[15] = tested on: Large intestine; test: Drug concentration in male Lister Hooded pigmented rat large intestine assessed as radioactivity per gram of tissue at 20 mg/kg administered as single dose via gastric gavage measured after 168 hrs by autoradiographic analysis; parameters: dose 20 mg/kg, dosed compound name [14C]Sunitinib; details: in vivo, po
[16] = tested on: Large intestine; test: Drug concentration in female albino rat large intestine assessed as radioactivity per gram of tissue at 20 mg/kg administered as single dose via gastric gavage measured after 72 hrs by autoradiographic analysis; parameters: dose 20 mg/kg, dosed compound name [14C]Sunitinib; details: in vivo, po; method in brief: as §2
[17] = tested on: Rattus norvegicus; test: Cmax as total radioactivity in female Sprague-Dawley rat plasma at 5 mg/kg, iv administered as single dose by LC/MS/MS analysis; parameters: dose 5 mg/kg, dosed compound name [14C]Sunitinib, route intravenous; details: in vivo
Method in brief: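 Single dose of [14C]sunitinib L-malate as free base, 50 µCi/kg. IV dose was 5 mg/kg by tail vein in 5 females. Oral dose was 15 mg/kg by gavage in 3 females and 3 males. Total radioactivity was by scintillation counting. […] Cmax was read from raw data, t½ by log-linear regression, AUC by linear trapezoidal rule.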

[18] = tested on: Thymus; test: Drug concentration in male Lister Hooded pigmented rat thymus assessed as radioactivity per gram of tissue at 20 mg/kg administered as single dose via gastric gavage measured after 24 hrs by autoradiographic analysis; parameters: dose 20 mg/kg, dosed compound name [14C]Sunitinib; details: in vivo, po
[19] = tested on: Spleen; test: Drug concentration in male Lister Hooded pigmented rat spleen assessed as radioactivity per gram of tissue at 20 mg/kg administered as single dose via gastric gavage measured after 72 hrs by autoradiographic analysis; parameters: dose 20 mg/kg, dosed compound name [14C]Sunitinib; details: in vivo, po
[20] = Drug concentration in male albino rat lachrymal gland assessed as radioactivity per gram of tissue at 20 mg/kg administered as single dose via gastric gavage measured after 24 hrs by autoradiographic analysis; parameters: dose 20 mg/kg, dosed compound name [14C]Sunitinib; details: in vivo, po
[21] = tested on: Thymus; test: Drug concentration in female albino rat thymus assessed as radioactivity per gram of tissue at 20 mg/kg administered as single dose via gastric gavage measured after 6 hrs by autoradiographic analysis; parameters: dose 20 mg/kg, dosed compound name [14C]Sunitinib; details: in vivo, po
[22] = Drug concentration in male albino rat lymph node assessed as radioactivity per gram of tissue at 20 mg/kg administered as single dose via gastric gavage measured after 6 hrs by autoradiographic analysis; parameters: dose 20 mg/kg, dosed compound name [14C]Sunitinib; details: in vivo, po
[23] = Drug concentration in female Lister Hooded pigmented rat salivary gland assessed as radioactivity per gram of tissue at 20 mg/kg administered as single dose via gastric gavage measured after 24 hrs by autoradiographic analysis; parameters: dose 20 mg/kg, dosed compound name [14C]Sunitinib; details: in vivo, po; method in brief: as §1
[24] = tested on: Thymus; test: Drug concentration in female Lister Hooded pigmented rat thymus assessed as radioactivity per gram of tissue at 20 mg/kg administered as single dose via gastric gavage measured after 24 hrs by autoradiographic analysis; parameters: dose 20 mg/kg, dosed compound name [14C]Sunitinib; details: in vivo, po; method in brief: as §1
[25] = tested on: Large intestine; test: Drug concentration in female Lister Hooded pigmented rat large intestine assessed as radioactivity per gram of tissue at 20 mg/kg administered as single dose via gastric gavage measured after 24 hrs by autoradiographic analysis; parameters: dose 20 mg/kg, dosed compound name [14C]Sunitinib; details: in vivo, po; method in brief: as §1

Radiolabel recovery [1]: 1.14 ugequiv
Radiolabel recovery [2]: 0.66 ugequiv
Radiolabel recovery [3]: 0.06 ugequiv
Radiolabel recovery [4]: 3.16 ugequiv
Radiolabel recovery [5]: 0.76 ugequiv
Radiolabel recovery [6]: 0.24 ugequiv
Radiolabel recovery [7]: 2.65 ugequiv
Radiolabel recovery [8]: 0.06 ugequiv
Radiolabel recovery [9]: 20.52 ugequiv
Radiolabel recovery [10]: 0.26 ugequiv
Radiolabel recovery [11]: 14.48 ugequiv
Radiolabel recovery [12]: 31.8 ugequiv
Radiolabel recovery [13]: 27.64 ugequiv
Radiolabel recovery [14]: 0.22 ugequiv
Radiolabel recovery [15]: 0.06 ugequiv
Radiolabel recovery [16]: 0.09 ugequiv
Cmax [17]: 2148 ngequiv/ml
Radiolabel recovery [18]: 0.67 ugequiv
Radiolabel recovery [19]: 0.13 ugequiv
Radiolabel recovery [20]: 4.7 ugequiv
Radiolabel recovery [21]: 9.8 ugequiv
Radiolabel recovery [22]: 11.26 ugequiv
Radiolabel recovery [23]: 1.66 ugequiv
Radiolabel recovery [24]: 0.88 ugequiv
Radiolabel recovery [25]: 0.78 ugequiv
Compound: CCN(CC)CCNC(=O)c1c(C)[nH]c(/[14CH]=C2\C(=O)Nc3ccc(F)cc32)c1C.O=C(O)C[C@H](O)C(=O)O
